Calls of active or inactive are those of the source. No cut-off for these calls is given here.
Assays:
[1] = tested on: ZR-75-1; assay: Antiproliferative activity against human ZR-75-1 cells assessed as inhibition of cell growth incubated for 48 hrs by MTT assay; assay type: functional, cell-based; conditions: ZR-75-1, 48 h
[2] = tested on: MDA-MB-231; assay: Antiproliferative activity against human MDA-MB-231 cells assessed as inhibition of cell growth at 1 uM incubated for 48 hrs by MTT assay; assay type: functional
Procedure, shortened: (§1)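 Positive-control reference measured alongside the single-concentration screen: cells seeded at 4 × 10⁴ per well, adhered overnight, exposed 48 h to doxorubicin at 1 μM. MTT (2.5 mg mL⁻¹) added for 4 h, formazan dissolved in DMSO, absorbance at 570 nm; percent growth inhibition relative to untreated cells.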

[3] = tested on: ZR-75-1; assay: Antiproliferative activity against human ZR-75-1 cells assessed as inhibition of cell growth at 1 uM incubated for 48 hrs by MTT assay; assay type: functional; procedure, shortened: as §1
[4] = tested on: MDA-MB-231; assay: Antiproliferative activity against human MDA-MB-231 cells assessed as inhibition of cell growth incubated for 48 hrs by MTT assay; assay type: functional, cell-based; conditions: MDA-MB-231, 48 h
[5] = tested on: MCF7; assay: Antiproliferative activity against human MCF7 cells assessed as inhibition of cell growth at 1 uM incubated for 48 hrs by MTT assay; assay type: functional; procedure, shortened: as §1
[6] = Metabolic stability of the compound in mouse liver microsomes at 5 uM measured for 30 mins in absence of NADPH by substrate depletion method based LC-MS/MS analysis; assay type: ADME, Microsome; conditions: 0.5 h
Procedure, shortened: (§2)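 NADPH-free control incubations: microsomes (0.5 mg mL⁻¹) in 100 mM PBS pH 7.4 with 3.3 mM MgCl₂, no NADPH, 37 °C; compound 5 μM, 0–30 min. Acetonitrile quench with diazepam internal standard, LC-MS/MS; percent remaining versus 0 min, triplicate.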

[7] = tested on: MCF7; assay: Induction of apoptosis in human MCF7 cells assessed as increase in cleaved PARP protein expression at 5 to 20 uM incubated for 48 hrs by western blot analysis; assay type: functional, cell-based; conditions: dose 5-20 µM
Procedure, shortened: (§3)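 MCF-7 cells (1 × 10⁶ per 100 mm dish, RPMI 1640 with 10% FBS) treated 48 h at 5, 10, 15 and 20 μM, 37 °C. RIPA lysates, Bradford-quantified, 50 μg per lane on SDS-PAGE, PVDF transfer, 5% BSA/TBST block; probed for cleaved PARP (1:1000) and Bax (1:400), band densitometry.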

[8] = Cytotoxicity against human MCF-10A cells assessed as inhibition of cell growth incubated for 24 hrs by MTT assay; assay type: toxicity, cell-based
Procedure, shortened: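 Non-tumorigenic MCF-10A breast epithelial cells in 96-well plates (5% CO₂) exposed 24 h to 10, 50 and 100 μM. MTT (2.5 mg mL⁻¹) for 4 h, formazan dissolved in DMSO, absorbance at 570 nm; percent growth inhibition calculated to estimate IC50.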

[9] = Half life in rat liver microsomes; assay type: ADME, Microsome
Procedure, shortened: (§4)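 Substrate depletion: microsomes (0.5 mg mL⁻¹ protein) in 100 mM PBS pH 7.4, 3.3 mM MgCl₂, 1.2 mM NADPH, preincubated 5 min at 37 °C; compound spiked at 5 μM, sampled at 0, 15 and 30 min. Quenched with cold acetonitrile containing diazepam internal standard, LC-MS/MS; triplicate. Log-linear plot of remaining substrate (0 min = 100%) gives parameters.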

[10] = tested on: MCF7; assay: Antiproliferative activity against human MCF7 cells assessed as inhibition of cell growth incubated for 48 hrs by MTT assay; assay type: functional, cell-based; conditions: MCF7, 48 h
Procedure, shortened: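 MCF-7 exposed 48 h to 0.625, 1.25, 2.5, 5, 10, 20 and 40 μM. MTT (2.5 mg mL⁻¹) added for 4 h, medium removed, formazan solubilized in DMSO, absorbance at 570 nm; percent growth inhibition calculated and IC50 derived.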

[11] = tested on: MCF7; assay: Induction of autophagy in human MCF7 cells assessed as increase in autophagosome production at 5 to 20 uM by acridine orange staining based fluorescence microscopic analysis; assay type: functional, cell-based; conditions: dose 5-20 µM
Procedure, shortened: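 MCF-7 cells treated at 5, 10 and 20 μM, then stained with 200 nM acridine orange for 10 min at 37 °C and imaged by fluorescence microscopy.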

[12] = Half life in dog liver microsomes; assay type: ADME, Canis lupus familiaris, Microsome; procedure, shortened: as §4
[13] = tested on: MCF7; assay: Antiproliferative activity against human MCF7 cells assessed as inhibition of cell growth at 10 uM incubated for 48 hrs by MTT assay; assay type: functional
Procedure, shortened: (§5)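 Single-concentration screen: cells (ATCC; 37 °C, 5% CO₂) seeded at 4 × 10⁴ per well, adhered overnight, then treated 48 h at 10 μM. Medium removed, MTT (2.5 mg mL⁻¹) added for 4 h, formazan dissolved in DMSO, absorbance read at 570 nm; percent inhibition versus untreated cells.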

[14] = Metabolic stability of the compound in human liver microsomes at 5 uM measured for 30 mins in absence of NADPH by substrate depletion method based LC-MS/MS analysis; assay type: ADME, Microsome; conditions: 0.5 h; procedure, shortened: as §2
[15] = Metabolic stability of the compound in rat liver microsomes at 5 uM measured for 30 mins in absence of NADPH by substrate depletion method based LC-MS/MS analysis; assay type: ADME, Microsome; conditions: 0.5 h; procedure, shortened: as §2
[16] = Intrinsic clearance in human liver microsomes measured per mg protein; assay type: ADME, Microsome; procedure, shortened: as §4
[17] = Metabolic stability of the compound in dog liver microsomes at 5 uM measured for 30 mins in absence of NADPH by substrate depletion method based LC-MS/MS analysis; assay type: ADME, Canis lupus familiaris, Microsome; conditions: 0.5 h; procedure, shortened: as §2
[18] = Half life in monkey liver microsomes; assay type: ADME, Macaca mulatta, Microsome; conditions: rhesus monkey; procedure, shortened: as §4
[19] = tested on: ZR-75-1; assay: Antiproliferative activity against human ZR-75-1 cells assessed as inhibition of cell growth at 10 uM incubated for 48 hrs by MTT assay; assay type: functional; procedure, shortened: as §5
[20] = Intrinsic clearance in monkey liver microsomes measured per mg protein; assay type: ADME, Macaca mulatta, Microsome; conditions: rhesus monkey; procedure, shortened: as §4
[21] = Metabolic stability of the compound in monkey liver microsomes at 5 uM measured for 30 mins in absence of NADPH by substrate depletion method based LC-MS/MS analysis; assay type: ADME, Macaca mulatta, Microsome; conditions: rhesus monkey, 0.5 h; procedure, shortened: as §2
[22] = Half life in mouse liver microsomes; assay type: ADME, Microsome; procedure, shortened: as §4
[23] = Intrinsic clearance in dog liver microsomes measured per mg protein; assay type: ADME, Canis lupus familiaris, Microsome; conditions: read-out: CLH; procedure, shortened: as §4
[24] = Half life in human liver microsomes; assay type: ADME, Microsome; procedure, shortened: as §4
[25] = tested on: MCF7; assay: Induction of apoptosis in human MCF7 cells assessed as disruption of mitochondrial […] membrane potential by measuring decrease in fluorescence intensity at 5 to 20 uM incubated for 30 mins by Rhodamine123 staining based fluorescence microscopic analysis; assay type: functional, cell-based; conditions: dose 5-20 µM
Procedure, shortened: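 MCF-7 cells treated at 5, 10 and 20 μM; rhodamine 123 (1 μg) added 30 min before the end of treatment, cells rinsed with PBS and examined under a fluorescence microscope for loss of mitochondrial fluorescence.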

[26] = tested on: MDA-MB-231; assay: Antiproliferative activity against human MDA-MB-231 cells assessed as inhibition of cell growth at 10 uM incubated for 48 hrs by MTT assay; assay type: functional; procedure, shortened: as §5
[27] = Intrinsic clearance in rat liver microsomes measured per mg protein; assay type: ADME, Microsome; conditions: read-out: CLH; procedure, shortened: as §4
[28] = Intrinsic clearance in mouse liver microsomes measured per mg protein; assay type: ADME, Microsome; procedure, shortened: as §4
[29] = tested on: MCF7; assay: Increase in reactive oxygen species production in human MCF7 cells treated with higher concentrations by DCFH-DA staining based fluorescence microscopic analysis; assay type: functional, cell-based
[30] = tested on: MCF7; assay: Induction of apoptosis in human MCF7 cells assessed as increase in Bax protein expression at 5 to 20 uM incubated for 48 hrs by western blot analysis; assay type: functional, cell-based; conditions: dose 5-20 µM; procedure, shortened: as §3

COc1cccc2c1C(=O)c1c(O)c3c(c(O)c1C2=O)C[C@@](O)(C(=O)CO)C[C@@H]3O[C@H]1C[C@H](N)[C@H](O)[C@H](C)O1 [DOXORUBICIN]
IC50 [1]: 1.2 µM | inhibition at 1 µM [2]: 37.9% | inhibition at 1 µM [3]: 45.5% | IC50 [4]: 1.7 µM | inhibition at 1 µM [5]: 45.5%

COc1ccc(-c2ncn(-c3cc(OC)c(OC)c(OC)c3)n2)cc1F
Stability [6]: Stable | IC50 [1]: 34 µM | Activity [7]: Active | IC50 at 24 h [8]: > 100 µM | half-life [9]: < 30 min | IC50 [10]: 4.8 µM | Activity [11]: Active | half-life [12]: < 30 min | inhibition at 10 µM [13]: 51.3% | Stability [14]: Stable | Stability [15]: Stable | microsomal CLint [16]: 13 µL/min/mg | Stability [17]: Stable | half-life [18]: 60 min | inhibition at 10 µM [19]: 6.41% | microsomal CLint [20]: 23 µL/min/mg | Stability [21]: Stable | half-life [22]: 34 min | microsomal CLint [23]: > 53 µL/min/mg | half-life [24]: > 60 min | Activity [25]: Active | inhibition at 10 µM [26]: 32.1% | IC50 [4]: 17 µM | microsomal CLint [27]: > 86.1 µL/min/mg | microsomal CLint [28]: 41 µL/min/mg | Activity [29]: Active | Activity [30]: Active

COc1ccc(-n2cnc(-c3ccc(C(F)(F)F)cc3)n2)cc1OC
inhibition at 10 µM [13]: 21.3% | inhibition at 10 µM [26]: 15.8%

COc1cc(-n2cnc(-c3cccc(C=O)c3)n2)cc(OC)c1OC
inhibition at 10 µM [13]: 13.4% | inhibition at 10 µM [26]: 22.6%

COc1cc(-n2cnc(-c3cccc(O)c3)n2)cc(OC)c1OC
inhibition at 10 µM [13]: 32.8% | inhibition at 10 µM [19]: 8.54% | inhibition at 10 µM [26]: 10.4%

COc1cccc(-c2ncn(-c3cc(OC)c(OC)c(OC)c3)n2)c1
inhibition at 10 µM [13]: 16.4% | inhibition at 10 µM [26]: 16.4%

COc1cc(-n2cnc(-c3ccc(F)cc3)n2)cc(OC)c1OC
inhibition at 10 µM [13]: 20.2% | inhibition at 10 µM [26]: 23.1%

COc1cc(-n2cnc(-c3ccc(F)c(F)c3)n2)cc(OC)c1OC
inhibition at 10 µM [13]: 23.3% | inhibition at 10 µM [26]: 23.4%

COc1cc(-n2cnc(-c3cccc(C(F)(F)F)c3)n2)cc(OC)c1OC
IC50 [1]: 98 µM | IC50 [10]: 11 µM | inhibition at 10 µM [13]: 48.6% | inhibition at 10 µM [19]: 2.39% | inhibition at 10 µM [26]: 5.77% | IC50 [4]: 94 µM

COc1cc(-n2cnc(-c3ccc4nc[nH]c4c3)n2)cc(OC)c1OC
IC50 [1]: 93 µM | IC50 at 24 h [8]: > 100 µM | IC50 [10]: 5.2 µM | inhibition at 10 µM [13]: 58.5% | inhibition at 10 µM [19]: 21.2% | inhibition at 10 µM [26]: 31.6% | IC50 [4]: 15 µM

c1ccc2c(-c3ncn(-c4ccc5c(c4)OCO5)n3)cccc2c1
inhibition at 10 µM [13]: 5.71% | inhibition at 10 µM [26]: 15.3%
